High-throughput results as filed in PubChem.
T cruzi HTS = blocks T. cruzi growth inside host cells. intracellular Trypanosoma cruzi in host cells, plate reader. activity score (inhibition), % at 5.01 µM. actives 4.9% (n = 22,000). AID 651903; in the data active = activity score above about 55%;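 note: parasites and compound incubated about four days before reading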
INS-1E rescue = INS-1E beta cell protection from cytokine death; INS-1E cytokine-induced death, ATP luminescence, 48 h; normalised: neutral wells 0, positive control 100; protection from cytokine-induced ATP loss, % at 10 µM; actives 0.1% (n = 20,000);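 active = mean replicate protection from cytokine-induced ATP loss at least 50% and at least 75% of replicates each reaching 50%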
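Material: INS-1E rat cells; Quantity: 8000 cells/well; Buffer or medium: phenol-red-free RPMI with 5% fetal bovine serum; Probe or stimulus: cytokine cocktail of IFN-γ, TNF-α and IL-1β; Compound dosing: single test concentration per compound, delivered by pin transfer; Incubation: 48 h co-treatment, 10 min post-lysis read; Signal: CellTiter-Glo luminescence.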
A1 apoptosis 2 = compounds inhibiting A1, read as caspase activation; caspase activation, % (concentration not given with the values); 24,000 tested, under 10 active; MEF A1-2A-BIM cells, caspase-Glo luminescence, 3 h; percent of clofoctol response, DMSO zero; in the data active = caspase activation above about 5.9%
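System: mouse embryonic fibroblasts co-expressing A1 and BIM (A1-2A-BIM), primed for A1 dependence; amount: 2500 cells/well; doses: 50 nL pinned compound; schedule: cells settled overnight, compound exposure 3 h at 37 °C, 5% CO2; detection: Caspase-Glo 3/7 luminescence, 1 h at room temperature; read-out: Caspase-3/7 activation, seen as rise in luminescence signal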
Numbers stand for hits; 0 = inactive; - = no result given. The full list was thinned out, with hits kept by preference.

SMILES | T cruzi HTS | INS-1E rescue | A1 apoptosis 2
COc1ccc(S(=O)(=O)N(C)C[C@@H]2Oc3c(NC(=O)Nc4ccc(C(F)(F)F)cc4)cccc3C(=O)N([C@H](C)CO)C[C@@H]2C)cc1 | 74 | 0 | -
C[C@@H]1CCCCO[C@H](CN(C)C(=O)Nc2ccc(C(F)(F)F)cc2)[C@@H](C)CN([C@H](C)CO)C(=O)c2cc(NC(=O)Cc3ccccc3)ccc2O1 | 71 | 0 | 0
C[C@@H]1CN([C@H](C)CO)C(=O)c2cc(NC(=O)Nc3cccc4ccccc34)ccc2O[C@@H]1CN(C)Cc1ccc2c(c1)OCO2 | 0 | 0 | 0
COc1ccc(S(=O)(=O)Nc2ccc3c(c2)CC(=O)N([C@H](C)CO)C[C@H](C)[C@H](CN(C)Cc2ccc(C(=O)Nc4ccccc4N)cc2)O3)cc1 | 59 | 53 | 0
C[C@@H]1CN([C@H](C)CO)C(=O)c2cccc(NC(=O)Nc3cccc4ccccc34)c2O[C@H]1CN(C)C(=O)Nc1ccc(C(F)(F)F)cc1 | 0 | 0 | 0
COc1ccc(NC(=O)N(C)C[C@H]2OCCCC[C@H](C)Oc3ccc(NC(=O)C4CCCCC4)cc3C(=O)N([C@H](C)CO)C[C@H]2C)cc1 | - | - | 0
NC(=O)COc1ccccc1/C=N/NC(=O)c1ccccn1 | 0 | 0 | 0
C[C@@H]1CN([C@@H](C)CO)C(=O)Cc2cc(NS(=O)(=O)c3ccc(F)cc3)ccc2O[C@H]1CN(C)Cc1ccc(C(=O)Nc2ccccc2N)cc1 | - | - | 0
O=C(NO)c1cccc(C(=O)N/N=C/c2ccc(CO)o2)c1 | 0 | 0 | -
C[C@H](CO)N1C[C@H](C)[C@H](CN(C)C(=O)NC2CCCCC2)Oc2c(NC(=O)Nc3cccc4ccccc34)cccc2C1=O | 63 | 0 | 0
COc1cc(/C=C/C=N/NC(=O)c2ccccn2)ccc1O | 0 | 0 | -
C[C@H](CO)N1C[C@H](C)[C@@H](CN(C)Cc2ccccc2)Oc2c(NC(=O)c3ccncc3)cccc2C1=O | 79.2 | 0 | -
CC1=C(C/C=N/NC(=O)CCCCCCC(=O)Nc2ccccc2O)C(C)(C)CCC1 | 0 | 0 | -
C[C@H]1CN([C@@H](C)CO)C(=O)c2cccc(NC(=O)Nc3ccc(F)cc3)c2O[C@H]1CN(C)Cc1ccc(C(=O)Nc2ccccc2N)cc1 | 59 | 0 | -
C[C@H]1CN([C@@H](C)CO)C(=O)Cc2cc(NC(=O)Cc3cn(C)c4ccccc34)ccc2O[C@@H]1CN(C)Cc1ccc(Oc2ccccc2)cc1 | 0 | 0 | -
C[C@@H]1CN([C@H](C)CO)C(=O)Cc2cc(NS(=O)(=O)c3ccccc3)ccc2O[C@@H]1CN(C)Cc1ccc(Oc2ccccc2)cc1 | 71 | 0 | 0
O=C(N/N=C/c1ccc(OCc2ccccc2)cc1O)c1ccccc1O | - | - | 0
C[C@H](CO)N1C[C@H](C)[C@H](CN(C)Cc2ccc(C(=O)Nc3ccccc3N)cc2)Oc2ccc(N(C)C)cc2CC1=O | 59 | 65 | -
COc1cc(/C=N/NC(=O)c2ccccc2O)c([N+](=O)[O-])cc1OC | 0 | 0 | 0
COc1ccc(CN(C)C[C@H]2OCCCC[C@@H](C)Oc3ccc(NC(=O)CCC(F)(F)F)cc3C(=O)N([C@@H](C)CO)C[C@@H]2C)cc1 | - | - | 0
C[C@@H]1CN([C@H](C)CO)C(=O)Cc2cc(NC(=O)Nc3ccc(C(F)(F)F)cc3)ccc2O[C@H]1CN(C)S(=O)(=O)c1ccc(Cl)cc1 | 0 | 0 | -
C[C@@H]1CN([C@H](C)CO)C(=O)Cc2cc(NC(=O)Nc3ccc(C(F)(F)F)cc3)ccc2O[C@@H]1CN(C)S(=O)(=O)c1ccc(Cl)cc1 | 58 | 0 | 0
C[C@H]1CN([C@@H](C)CO)C(=O)CCCn2nncc2CO[C@H]1CN(C)Cc1ccc(Oc2ccccc2)cc1 | 0 | - | 0
O=C(N/N=C/c1cc(Br)cs1)c1ccccc1O | 0 | 0 | 0
C[C@H]1CN([C@@H](C)CO)C(=O)c2cc(NC(=O)Cc3cn(C)c4ccccc34)ccc2O[C@H]1CN(C)S(=O)(=O)c1ccc(Cl)cc1 | 67 | 0 | 0
SMILES | T cruzi HTS | INS-1E rescue | A1 apoptosis 2
C[C@@H]1CN([C@H](C)CO)C(=O)Cc2cc(NC(=O)NC3CCCCC3)ccc2O[C@H]1CN(C)Cc1ccc(Oc2ccccc2)cc1 | 64.5 | 0 | 0
C[C@H](CO)N1C[C@H](C)[C@H](CN(C)Cc2ccc(Cl)c(Cl)c2)Oc2c(NC(=O)Nc3ccc(C(F)(F)F)cc3)cccc2C1=O | 63 | 0 | 0
C[C@@H]1CN([C@H](C)CO)C(=O)c2cccc(NC(=O)Nc3cccc4ccccc34)c2O[C@H]1CN(C)C(=O)NC1CCCCC1 | 0 | 0 | 0
COc1cc(/C=N/NC(=O)c2ccccc2O)cc(OC)c1OC | 0 | 0 | 0
C[C@@H]1CN([C@@H](C)CO)C(=O)Cc2cc(NC(=O)Nc3ccc(C(F)(F)F)cc3)ccc2O[C@@H]1CN(C)Cc1ccncc1 | 69 | 0 | 0
C[C@@H]1CCCCO[C@@H](CN(C)CC2CCCCC2)[C@H](C)CN([C@H](C)CO)C(=O)c2cc(NC(=O)Nc3ccc(C(F)(F)F)cc3)ccc2O1 | - | - | 8.3
C[C@@H]1CN([C@H](C)CO)C(=O)c2cc(N(C)C)ccc2O[C@@H]1CN(C)Cc1ccc(Cl)c(Cl)c1 | 0 | 0 | 0
C[C@H](CO)N1C[C@H](C)[C@H](CN(C)Cc2ccccc2)Oc2ccc(NC(=O)Cc3ccccc3)cc2CC1=O | 0 | 0 | 0
C[C@@H]1CN([C@H](C)CO)C(=O)Cc2cc(NC(=O)Nc3ccc(C(F)(F)F)cc3)ccc2O[C@H]1CN(C)Cc1ccccc1 | 73 | 0 | -
COc1cc2c(cc1OC)CN(C(=O)[C@@H]1[C@H]3C(=O)O[C@H](c4ccccc4)[C@H](c4ccccc4)N3[C@H](c3ccccc3OCCO)[C@@]13C(=O)Nc1ccc(C#CCCO)cc13)CC2 | - | - | 0
Cc1ccc(S(=O)(=O)N(C)C[C@H]2Oc3ccc(NC(=O)CCN4CCOCC4)cc3C(=O)N([C@H](C)CO)C[C@@H]2C)cc1 | 0 | 0 | -
O=C(Nc1ccccc1)C1=C[C@H](c2ccc3c(c2)Cc2ccccc2-3)C[C@H](OCc2ccc(CO)cc2)O1 | - | - | 0
COc1ccc(C#Cc2ccc3c(c2)[C@]2(C(=O)N3)[C@H](C(=O)O)[C@H]3C(=O)O[C@H](c4ccccc4)[C@H](c4ccccc4)N3[C@@H]2c2ccc(OCCO)cc2)cc1 | - | - | 0
C[C@H](CO)N1C[C@H](C)[C@@H](CN(C)Cc2ccc(Oc3ccccc3)cc2)Oc2ccc(NC(=O)Nc3cccc4ccccc34)cc2CC1=O | - | - | 0
C[C@@H]1CN([C@@H](C)CO)C(=O)c2cccc(NC(=O)c3ccncc3)c2O[C@H]1CN(C)Cc1ccc(C(=O)O)cc1 | 0 | 0 | 0
C[C@@H]1CN([C@@H](C)CO)C(=O)CCCn2nncc2CO[C@H]1CN(C)S(=O)(=O)c1ccc(Oc2ccccc2)cc1 | 0 | - | 0
O=C(CCCCCCC(=O)Nc1ccccc1O)NN=C1CCCC1 | 0 | 0 | -
